# Data taken from article PMC5598146 (Toxicology Reports, 2015).
# Entries after “also recorded” stand apart in the source; their conditions may differ.
# Columns and labels:
# [1] = In vitro oxidative metabolism, rat liver microsomes; type: in vitro ADME
# Summary of the method: (§1)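 Pooled mixed-gender liver microsomes (human or Sprague-Dawley rat) were incubated with test compound plus NADPH for 60 min at 37 °C, then quenched with acetonitrile. Controls: time-zero and 60-min incubations without NADPH, plus testosterone incubations to confirm microsomal activity. Metabolites were sought by LC/MS full-scan analysis with UV detection at 214, 240 and 254 nm.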
# [2] = In vitro oxidative metabolism, human liver microsomes; type: in vitro ADME
# Summary of the method: as §1
# [3] = Pharmacokinetics and oral bioavailability in rats; type: in vivo, Sprague-Dawley rats; details: for half-life / bioavailability / clearance / Tmax: rat, plasma
# [4] = Relative oral bioavailability of sodium, phosphate and hemisulfate salts in rats; type: in vivo, Sprague-Dawley rats
# Summary of the method: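 Male Sprague-Dawley rats, 4/group, received a single 30 mg/kg oral gavage dose in 1% methylcellulose of either parent acid or its sodium, phosphate or sulfate salt. Jugular-catheter blood was drawn at about 15 and 30 min and at 1, 2, 4, 8 and 24 h. Plasma parent was measured by LC/MS/MS with an internal standard. Relative AUClast and Cmax were corrected for molecular-weight differences.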
# [5] = test system: human peripheral blood lymphocytes (HPBL); test: In vitro chromosome aberration test; type: cell-based; details: 125-500 ug/mL, 3 h ±S9, 20 h -S9
# Summary of the method: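 Human peripheral blood lymphocytes were exposed to the sodium salt of the test compound (0–500 µg/mL) per OECD 473, with solvent and positive controls (mitomycin C −S9, cyclophosphamide +S9). Exposures: 3 h and 20 h without S9, and 3 h with S9 from phenobarbital/5,6-benzoflavone-induced male Sprague-Dawley rat liver. Structural and numerical aberrations were scored at 125, 250 and 500 µg/mL for each condition.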
# Swiss albino (CD-1) mice = test: In vivo mouse micronucleus assay; details: 500-2000 mg/kg bw oral, male mice
# Sprague-Dawley rats = test: 28-Day dose-range finding toxicity study; type: in vivo, rat; details: 28 days
# [6] = Toxicokinetics in the 90-day dietary study; type: in vivo, Sprague-Dawley rats; details: for AUC(0-t): Sprague-Dawley [Crl:CD(SD)], rat, in vivo, po, AUC(0-24)
# [7] = test system: bred female Crl:CD(SD) rats; test: Dose range-finding developmental toxicity study; type: in vivo, rat; details: 125, 250, 500, 1000 mg/kg/day oral gavage, gestation Days 6-20
# [8] = Dietary exposure estimate; details: 100 mg/kg bw/day vs 2400 μg/day
# [9] = male, Sprague-Dawley, rat, plasma, po, 30 mg/kg
smiles,measurement,setting,value
"Cc1nc2cccc(OCC(C)(C)C(=O)NC(C)C)c2c(N)c1C(=O)O [S9632, 4-amino-5-(3-(isopropylamino)-2,2-dimethyl-3-oxopropoxy)-2-methylquinoline-3-carboxylic acid]",Metabolism (Phase I biotransformations),"[1]; 10 µM, 60 min, 37 °C, NADPH",not metabolized; also recorded: No Phase I biotransformations
same,Level above which no metabolism was observed,[1]; 60 min incubation,≤ 0.1 % of the parent drug
same,Metabolism (Phase I biotransformations),"[2]; 10 µM, 60 min, 37 °C, NADPH",not metabolized; also recorded: No Phase I biotransformations
same,Level above which no metabolism was observed,[2]; 60 min incubation,≤ 0.1 % of the parent drug
same,half-life,"[3]; both, Sprague-Dawley [Crl:CD(SD)], iv, 1 mg/kg, apparent plasma half-life (t1/2), range, iv, male and female",11.4 to 16.2 min
same,half-life,"[3]; both, Sprague-Dawley [Crl:CD(SD)], po, plasma elimination half-life (t1/2), range, oral administration",42.6 to 83.4 min
same,half-life,"[3]; both, Sprague-Dawley, iv, 1 mg/kg, t1/2, intravenous",< 16.2 min
same,bioavailability,"[3]; both, Sprague-Dawley, po",0.53 to 1.19%
same,half-life,"[3]; both, Sprague-Dawley, po, t1/2, oral administration",< 83.4 min
same,bioavailability,"[3]; female, Sprague-Dawley [Crl:CD(SD)], po, 100 mg/kg",0.83%
same,clearance,"[3]; female, Sprague-Dawley, iv, 1 mg/kg",42.5 mL/min/kg
same,Tmax,"[3]; female, Sprague-Dawley, iv, 1 mg/kg, iv 1.0 mg/kg, Day 1, F",1.8 min
same,half-life,"[3]; female, Sprague-Dawley, iv, 1 mg/kg, t1/2, iv 1.0 mg/kg, Day 1, F",16.2 min
same,bioavailability,"[3]; female, Sprague-Dawley, po, 10 mg/kg",1.19%
same,bioavailability,"[3]; female, Sprague-Dawley, po, 30 mg/kg",0.77%
same,AUC0-last/dose,"[3]; iv 1.0 mg/kg, Day 1, F",411.9 ng·h/mL/mg/kg
same,AUC0-last/dose,"[3]; iv 1.0 mg/kg, Day 1, M",330.6 ng·h/mL/mg/kg
same,Mean plasma clearance as % of hepatic blood flow,"[3]; iv, females",77.3%
same,Mean plasma clearance as % of hepatic blood flow,"[3]; iv, males",93.6%
same,clearance,"[3]; male, Sprague-Dawley, iv, 1 mg/kg",51.5 mL/min/kg
same,Tmax,"[3]; male, Sprague-Dawley, iv, 1 mg/kg, iv 1.0 mg/kg, Day 1, M",1.8 min
same,half-life,"[3]; male, Sprague-Dawley, iv, 1 mg/kg, t1/2, iv 1.0 mg/kg, Day 1, M",11.4 min
same,bioavailability,"[3]; male, Sprague-Dawley, po, 10 mg/kg",0.54%
same,bioavailability,"[3]; male, Sprague-Dawley, po, 30 mg/kg",0.92%
same,bioavailability,"[3]; male, Sprague-Dawley, po, 100 mg/kg",0.53%
same,AUC0-last/dose,"[3]; oral gavage 10 mg/kg, Day 1, F",4.92 ng·h/mL/mg/kg
same,AUC0-last/dose,"[3]; oral gavage 10 mg/kg, Day 1, M",1.79 ng·h/mL/mg/kg
same,AUC0-last/dose,"[3]; oral gavage 10 mg/kg, Day 7, F",5.89 ng·h/mL/mg/kg
same,AUC0-last/dose,"[3]; oral gavage 10 mg/kg, Day 7, M",4.81 ng·h/mL/mg/kg
same,AUC0-last/dose,"[3]; oral gavage 30 mg/kg, Day 1, F",3.17 ng·h/mL/mg/kg
same,AUC0-last/dose,"[3]; oral gavage 30 mg/kg, Day 1, M",3.03 ng·h/mL/mg/kg
same,AUC0-last/dose,"[3]; oral gavage 30 mg/kg, Day 7, F",3.56 ng·h/mL/mg/kg
same,AUC0-last/dose,"[3]; oral gavage 30 mg/kg, Day 7, M",2.87 ng·h/mL/mg/kg
same,AUC0-last/dose,"[3]; oral gavage 100 mg/kg, Day 1, F",3.41 ng·h/mL/mg/kg
same,AUC0-last/dose,"[3]; oral gavage 100 mg/kg, Day 1, M",1.76 ng·h/mL/mg/kg
same,AUC0-last/dose,"[3]; oral gavage 100 mg/kg, Day 7, F",2.79 ng·h/mL/mg/kg
same,AUC0-last/dose,"[3]; oral gavage 100 mg/kg, Day 7, M",1.85 ng·h/mL/mg/kg
same,Accumulation in plasma,[3]; repeated oral dosing for 7 consecutive days,No significant accumulation
same,AUC(0-t),[4]; [9],59.6 ± 26.1 ng·h/mL
same,Cmax,[4]; [9],38.7 ± 24.5 ng/mL
same,%Cmax Relative to S9632,"[4]; single oral 30 mg/kg, male rats, corrected for molecular weight",100.0%
same,"Chromosome aberration (in vitro), result",[5],Negative
same,"Micronucleus formation (in vivo), result",Swiss albino (CD-1) mice,did not induce micronuclei; also recorded: Negative
same,Findings,"Sprague-Dawley rats; 10, 30, 100 mg/kg/day food ad-mix",No test-article related findings
same,NOEL,"Sprague-Dawley rats; food ad-mix, male and female rats, highest dose tested",100 mg/kg/day
same,AUC(0-t),"[6]; both, 30 mg/kg/day, food ad-mix 30 mg/kg/day, Day 90, Combined",341 ng·h/mL
same,AUC(0-t),"[6]; both, 100 mg/kg/day, food ad-mix 100 mg/kg/day, Day 7, Combined",1040 ng·h/mL
same,AUC(0-t),"[6]; both, 100 mg/kg/day, food ad-mix 100 mg/kg/day, Day 90, Combined",1200 ng·h/mL
same,AUC(0-t),"[6]; female, 30 mg/kg/day, food ad-mix 30 mg/kg/day, Day 90, Female",389 ng·h/mL
same,AUC(0-t),"[6]; female, 100 mg/kg/day, food ad-mix 100 mg/kg/day, Day 90, Female",1400 ng·h/mL
same,AUC0-24/dose,"[6]; food ad-mix 30 mg/kg/day, Day 7, Combined",5.92 ng·h/mL/mg/kg
same,AUC0-24/dose,"[6]; food ad-mix 30 mg/kg/day, Day 7, Female",3.5 ng·h/mL/mg/kg
same,AUC0-24/dose,"[6]; food ad-mix 30 mg/kg/day, Day 7, Male",8.34 ng·h/mL/mg/kg
same,AUC0-24/dose,"[6]; food ad-mix 30 mg/kg/day, Day 90, Combined",11.4 ng·h/mL/mg/kg
same,AUC0-24/dose,"[6]; food ad-mix 30 mg/kg/day, Day 90, Female",13.0 ng·h/mL/mg/kg
same,AUC0-24/dose,"[6]; food ad-mix 30 mg/kg/day, Day 90, Male",9.75 ng·h/mL/mg/kg
same,AUC0-24/dose,"[6]; food ad-mix 60 mg/kg/day, Day 7, Combined",6.61 ng·h/mL/mg/kg
same,AUC0-24/dose,"[6]; food ad-mix 60 mg/kg/day, Day 7, Female",9.43 ng·h/mL/mg/kg
same,AUC0-24/dose,"[6]; food ad-mix 60 mg/kg/day, Day 7, Male",3.79 ng·h/mL/mg/kg
same,AUC0-24/dose,"[6]; food ad-mix 60 mg/kg/day, Day 90, Combined",13.3 ng·h/mL/mg/kg
same,AUC0-24/dose,"[6]; food ad-mix 60 mg/kg/day, Day 90, Female",9.14 ng·h/mL/mg/kg
same,AUC0-24/dose,"[6]; food ad-mix 60 mg/kg/day, Day 90, Male",17.5 ng·h/mL/mg/kg
same,AUC0-24/dose,"[6]; food ad-mix 100 mg/kg/day, Day 7, Combined",10.4 ng·h/mL/mg/kg
same,AUC0-24/dose,"[6]; food ad-mix 100 mg/kg/day, Day 7, Female",11.7 ng·h/mL/mg/kg
same,AUC0-24/dose,"[6]; food ad-mix 100 mg/kg/day, Day 7, Male",9.15 ng·h/mL/mg/kg
same,AUC0-24/dose,"[6]; food ad-mix 100 mg/kg/day, Day 90, Combined",12.0 ng·h/mL/mg/kg
same,AUC0-24/dose,"[6]; food ad-mix 100 mg/kg/day, Day 90, Female",14.0 ng·h/mL/mg/kg
same,AUC0-24/dose,"[6]; food ad-mix 100 mg/kg/day, Day 90, Male",10.0 ng·h/mL/mg/kg
same,AUC(0-t),"[6]; male, 30 mg/kg/day, food ad-mix 30 mg/kg/day, Day 90, Male",293 ng·h/mL
same,AUC(0-t),"[6]; male, 100 mg/kg/day, food ad-mix 100 mg/kg/day, Day 90, Male",1000 ng·h/mL
same,Findings,[7],No maternal toxicity or effects on intrauterine growth and survival up to 1000 mg/kg/day
same,NOAEL (90-day) relative to estimated dietary exposure,[8],2500 times
